The source of these data is ChEMBL document CHEMBL2163200, “Synthesis, biological evaluation, and structure-activity relationships of novel substituted N-phenyl ureidobenzenesulfonate derivatives blocking cell cycle progression in S-phase and inducing DNA double-strand breaks” (J Med Chem, 2012).

Active and inactive are the calls of the source. No cut-off for these calls is given here.

The test system of series [1] is Jurkat. Description: Cell cycle arrest in human Jurkat E6-1 cells assessed as accumulation at G0/G1 phase at 32 uM after 24 hrs by FACS flow cytometry. The format is functional. The essentials: (§1)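 Jurkat E6 cells cultured in RPMI 1640 with 10% FBS at 37 °C, 5% CO2. Compounds serially diluted in medium, starting 50% above the M21 IC50. 4.0 × 10^5 cells were exposed for 24 h. Cells were washed with PBS, chicken red blood cells added as internal standard, and fixed in ice-cold EtOH. After 1 h on ice in PBS with 1 μg/mL DAPI, phase distribution was read by flow cytometry. DMSO-treated cells served as control.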
(In general: A flow cytometer gives signals particle by particle.)

Series [2] deals with Jurkat. The series can be described thus: Cell cycle arrest in human Jurkat E6-1 cells assessed as accumulation at S phase at 32 uM after 24 hrs by FACS flow cytometry. The format is functional. The essentials:
(§2)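 Jurkat E6 T-lymphoblasts in RPMI 1640 with 10% FBS, 37 °C, 5% CO2. […] Chicken red blood cells were added as internal standard. Cells were fixed in ice-cold EtOH and stained with 1 μg/mL DAPI on ice for 1 h before flow cytometry of phase distribution. Vehicle control was 0.5% DMSO.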

The test system of series [3] is Jurkat. Description: Cell cycle arrest in human Jurkat E6-1 cells assessed as accumulation at G2/M phase at 32 uM after 24 hrs by FACS flow cytometry. The format is functional. The gist of the method: (§3)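 Jurkat E6 cells grown in RPMI 1640 with 10% FBS at 37 °C, 5% CO2. Compounds were serially diluted in medium starting 50% above the M21 IC50. 4.0 × 10^5 cells were exposed for 24 h, then washed and spiked with chicken red blood cells as internal standard. Cells were fixed in ice-cold ethanol, stained with 1 μg/mL DAPI on ice for 1 h, and phase distribution was read by flow cytometry. The control was 0.5% DMSO.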

Another series relates to HT-29. Description: Cytotoxicity against human HT-29 cells after 48 hrs by SRB assay. The format is functional, cell-based. As to conditions: HT-29, 48 h. The essentials:
(§4)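 NCI sulforhodamine B protocol. Cells were grown in high-glucose DMEM with 5% FBS and seeded per well at 4 × 10^3 (HT-29), 3.5 × 10^3 (M21) or 3 × 10^3 (MCF-7), then allowed 24 h to attach. Serial dilutions from 200 μM to 780 nM final were applied in DMSO <0.5% for 48 h. Cells were fixed with cold TCA (10% final) and stained with SRB, with absorbance read at 530–568 nm. Growth inhibition was computed against day-0 plates, giving the 50% inhibitory concentration. At least two experiments in triplicate, CV <10%.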

Series [4] relates to M21. The series can be described thus: Cytotoxicity against human M21 cells after 48 hrs by SRB assay. The format is functional, cell-based. As to conditions: M21, 48 h. The essentials: as §4
The test system of the next series is MCF7. The series can be described thus: Cytotoxicity against human MCF7 cells after 48 hrs by SRB assay. The format is functional, cell-based. As to conditions: MCF7, 48 h. The gist of the method: as §4
For orientation: In SRB staining, fixed cells bind dye roughly in proportion to their protein.

The subject of series [5] is Jurkat. Description: Cell cycle arrest in human Jurkat E6-1 cells assessed as accumulation at S phase at 25 uM after 24 hrs by FACS flow cytometry. The format is functional. The gist of the method: as §3
Series [6] concerns Jurkat. Description: Cell cycle arrest in human Jurkat E6-1 cells assessed as accumulation at G2/M phase at 25 uM after 24 hrs by FACS flow cytometry. The format is functional. The essentials:
as §3

The test system of series [7] is Jurkat. Description: Cell cycle arrest in human Jurkat E6-1 cells assessed as accumulation at G0/G1 phase at 25 uM after 24 hrs by FACS flow cytometry. The format is functional. The essentials:
as §1

Series [8] has as its system Jurkat. Description: Cell cycle arrest in human Jurkat E6-1 cells assessed as accumulation at S phase at 8.3 uM after 24 hrs by FACS flow cytometry. The format is functional. The essentials:
as §2

Series [9] concerns Jurkat. Description: Cell cycle arrest in human Jurkat E6-1 cells assessed as accumulation at G2/M phase at 8.3 uM after 24 hrs by FACS flow cytometry. The format is functional. The gist of the method: as §3
For series [10], the system named is M21. The series can be described thus: Induction of DNA damage response in human M21 cells assessed as phosphorylation of H2AX into gammaH2AX at IC50 after 24 hrs by DAPI staining-based immunofluorescence assay. The format is functional, cell-based. The essentials: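 M21 cells (1 × 10^5) on fibronectin-coated coverslips, grown 24 h, then exposed to agent for 24 h at 37 °C; 0.5% DMSO control. Fixed with 3.7% formaldehyde and permeabilized with 0.1% saponin/3% BSA. Probed with mouse anti-H2AX pS139 antibody for 2 h at room temperature. Nuclei counterstained with DAPI; nuclear γH2AX foci viewed by epifluorescence microscopy.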

The subject of series [11] is Jurkat. Description: Cell cycle arrest in human Jurkat E6-1 cells assessed as accumulation at G0/G1 phase at 8.3 uM after 24 hrs by FACS flow cytometry. The format is functional. The gist of the method:
as §1

Series [12] relates to Jurkat. Description: Cell cycle arrest in human Jurkat E6-1 cells assessed as accumulation at S phase at 15 uM after 24 hrs by FACS flow cytometry. The format is functional. The gist of the method: as §3
For series [13], the system named is Jurkat. Description: Cell cycle arrest in human Jurkat E6-1 cells assessed as accumulation at G2/M phase at 15 uM after 24 hrs by FACS flow cytometry. The format is functional. The gist of the method: as §1
In another series the test system is HT-1080. The series can be described thus: Antitumor activity against human HT1080 cells xenografted in chicken chorioallantoic membrane assessed as inhibition of tumor growth at 30 ug per egg, iv administered on day 11 measured on day 17 by CAM assay. The format is functional. The essentials:
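HT-1080 fibrosarcoma cells (3.5 × 105/egg) were applied onto freshly exposed CAM of fertilized chicken eggs. On day 11, drug from a DMSO stock was diluted in Cremophor EL/99% ethanol/PBS (1/1/14 v/v) and 100 μL was injected into a vein under the CAM. Groups of 10–12 eggs were kept to day 17, embryos were euthanized at 4 °C for ≥4 h, and tumor wet weight was recorded.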
On the technique in general: Xenograft models place foreign cells or tissue in a host animal.

Series [14] can be described thus: Toxicity in fertilized chicken embryo assessed as mortality rate at 30 ug per egg, iv administered on day 11 measured on day 17 by CAM assay. The format is organism-based, Gallus gallus. As to conditions: in vivo, read-out: Activity. The essentials: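 Fertilized chicken eggs grafted on the CAM with HT-1080 cells (3.5 × 105/egg) received a 100 μL intravenous injection under the CAM on day 11. The drug was diluted in Cremophor EL/99% ethanol/PBS (1/1/14 v/v). Groups held 10–12 eggs and were incubated until day 17, when dead embryos and signs of toxicity were counted per group.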

Series [15] relates to Jurkat. Description: Cell cycle arrest in human Jurkat E6-1 cells assessed as accumulation at G0/G1 phase at 15 uM after 24 hrs by FACS flow cytometry. The format is functional. The essentials: as §1
The subject of series [16] is Jurkat. The series can be described thus: Cell cycle arrest in human Jurkat E6-1 cells assessed as accumulation at S phase at 57 uM after 24 hrs by FACS flow cytometry. The format is functional. The gist of the method: as §2
The subject of series [17] is Jurkat. The series can be described thus: Cell cycle arrest in human Jurkat E6-1 cells assessed as accumulation at G2/M phase at 57 uM after 24 hrs by FACS flow cytometry. The format is functional. The gist of the method:
as §3

Series [18] deals with Jurkat. The series can be described thus: Cell cycle arrest in human Jurkat E6-1 cells assessed as accumulation at G0/G1 phase at 57 uM after 24 hrs by FACS flow cytometry. The format is functional. The essentials:
as §1

The subject of series [19] is Jurkat. The series can be described thus: Cell cycle arrest in human Jurkat E6-1 cells assessed as accumulation at G0/G1 phase at 2.2 uM after 24 hrs by FACS flow cytometry. The format is functional. The essentials:
as §1

In series [20] the test system is Jurkat. Description: Cell cycle arrest in human Jurkat E6-1 cells assessed as accumulation at S phase at 2.2 uM after 24 hrs by FACS flow cytometry. The format is functional. The essentials:
as §3

Series [21] deals with Jurkat. Description: Cell cycle arrest in human Jurkat E6-1 cells assessed as accumulation at G2/M phase at 2.2 uM after 24 hrs by FACS flow cytometry. The format is functional. The gist of the method:
as §3

As a reminder, the IC50 is the concentration at which inhibition is half-maximal. Lower therefore signals greater potency. Consider `CCNC(=O)Nc1cccc(S(=O)(=O)Oc2ccc(O)cc2)c1`, for which the Activity in the series with Jurkat [1] worked out at 43%; with Jurkat [2], 39%; with Jurkat [3] it was 18%. The IC50 in the series on HT-29 amounted to 75 µM; with M21 [4] it was 42 µM; in the series on MCF7, 64 µM.
For `Cc1ccccc1NS(=O)(=O)c1cccc(NC(=O)NCCCCl)c1`, the Activity is 38% in the series with Jurkat [5], 17% in the series on Jurkat [6] and 45% in the series with Jurkat [7]. The IC50 with HT-29 was found to be 42 µM; in the series on M21 [4], 60 µM; in the series with MCF7 it was 52 µM.
Regarding `Cc1ccccc1OS(=O)(=O)c1ccc(NC(=O)NCCCCl)cc1`, the Activity turned out to be 70% in the series with Jurkat [8], 10% with Jurkat [9] and 20% with Jurkat [11]. Moreover, in the series on M21 [10], the outcome was Active. The IC50 in the series on M21 [4] was 25 µM; with MCF7, 27 µM.
What is called TGI is the reduction of tumour growth relative to the control group. On to `CCc1ccccc1OS(=O)(=O)c1ccc(NC(=O)NCCCCl)cc1`, for which the Activity in the series on Jurkat [12] came out at 63%; with Jurkat [13], 11%; in the series on Jurkat [15], 26%. In the series on M21 [10], the result was Active. The TGI with HT-1080 worked out at 68%. Further, in [14], the mortality at 6 days worked out at 0%. Half-maximal inhibition with M21 [4] (IC50) required 15 µM.
Turning to `O=C(NCCCCl)Nc1cccc(S(=O)(=O)Oc2ccc(O)cc2)c1`, the Activity with Jurkat [16] was 48%; in the series with Jurkat [17] it was 9%; with Jurkat [18], 43%. Moreover, the IC50 in the series on M21 [4] turned out to be 49 µM.
As for `CCNC(=O)Nc1ccc(S(=O)(=O)Oc2ccccc2CC)cc1`, the Activity with Jurkat [19] turned out to be 11%; with Jurkat [20] it was 75%; in the series with Jurkat [21], 14%. In the series with M21 [10], the result was Active. Further, the TGI in the series with HT-1080 came out at 45%. In addition, the mortality at 6 days in [14] is 9%. For the same molecule, the IC50 stood at 12 µM in the series with HT-29, 2.5 µM in the series on M21 [4] and 3.4 µM with MCF7.
